From publication PMC6916675 (Cancer Management and Research, 2019)

What was measured:
Type in all cases: in vivo, human
[1] = test system: advanced solid or hematologic malignancies; assay: Antitumor efficacy
Method in brief: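 Investigators assessed response by RECIST 1.1, RANO, updated IWCLL or PCWG2 criteria. Solid tumours were restaged by CT or MRI after cycles 2, 4, 6, 9 and 12, every 6 cycles thereafter, and at end of treatment. Patients meeting IWCLL criteria but with persistent lymphocytosis were classed non-IWCLL. Best overall response frequency was tabulated. BA/FE substudy: 12 solid-tumour patients (GBM excluded).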

p4EBP1 = assay: Immunohistochemistry of paired tumor biopsies, p4EBP1; details: before treatment vs after approximately 15 days of treatment
[2] = Plasma pharmacokinetics of CC-115; details: for AUC(0-inf) / Vd/F / AUC / Cmax / Tmax: human, plasma, oral; for Cmax: Plasma Cmax, mean (CV%); for Tmax: Plasma Tmax, median (min, max)
mTORC2 (pAKT.S473) = assay: pAKT biomarker inhibition in stimulated blood monocytes
Method in brief: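 Blood sampled predose and up to 5 hrs postdose on cycle 1 days 1 and 15, plus around tumour biopsy (days 15–21). Markers: p4E-BP1 T37/T46 (mTORC1) and pAKT S473 (mTORC2). In Part B, CD14+ monocytes were stimulated with anti-IgD plus lipopolysaccharide (37°C, 15 min) and analysed by flow cytometry. Signal was expressed as molecules of equivalent fluorescein.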

[3] = 8 mg, first dose, 8 mg QD, n = 6
[4] = 8 mg, multiple doses, 8 mg QD, n = 7
[5] = 10 mg, first dose, 10 mg BID, n = 6
[6] = 10 mg, multiple doses, 10 mg BID, n = 7
[7] = 15 mg, first dose, 15 mg BID, n = 6
[8] = 15 mg, multiple doses, 15 mg BID, n = 5
[9] = 16 mg, first dose, 16 mg QD, n = 6
[10] = 16 mg, multiple doses, 16 mg QD, n = 8
[11] = 25 mg, first dose, 25 mg QD, n = 7
[12] = 25 mg, multiple doses, 25 mg QD, n = 5
[13] = 40 mg, first dose, 40 mg QD, n = 6
[14] = 40 mg, multiple doses, 40 mg QD, n = 4

Structure (SMILES): CCN1C(=O)CNc2ncc(-c3ccc(-c4nc[nH]n4)nc3C)nc21 [CC-115]
- 6-month PFS ([1]; Part B, CLL/SLL): 86%
- Best response of SD by IWCLL and non-IWCLL criteria ([1]; Part B, CLL/SLL, June 2017): 25%
- PR by IWCLL criteria ([1]; Part B, CLL/SLL, June 2017): 25%
- PR by non-IWCLL criteria (persistent lymphocytosis) ([1]; Part B, CLL/SLL, June 2017): 38%
- Best response of SD ([1]; Part B, CRPC, 11 efficacy evaluable patients): 64%
- 6-month PFS rate ([1]; Part B, ES): 0%
- Best response of SD ([1]; Part B, ES n=9): 22%
- Best response of nonprogression ([1]; Part B, GBM, 14 evaluable patients): 21%
- Best response of SD ([1]; Part B, HNSCC n=17): 53%
- Time in complete remission / tumor-free ([1]; one patient with endometrial cancer, 10 mg BID reduced to 8 mg BID): > 4 years
- Inhibition of p4EBP1 in paired tumor biopsies (p4EBP1): Moderate, not statistically significant, inhibition
- AUC(0-inf) ([2]; 8 mg): 237 ng·h/mL
- Vd/F ([2]; 8 mg): 294 L
- AUC ([2]; 8 mg, Plasma AUC12, mean (CV%), first dose, 8 mg QD, n = 6): 180 ng·h/mL
- AUC ([2]; 8 mg, Plasma AUC24, mean (CV%), first dose, 8 mg QD, n = 6): 236 ng·h/mL
- Cmax [2, 3]: 36.1 ng/mL
- Cmax [2, 4]: 40.9 ng/mL
- Tmax [2, 3]: 1.5 h
- Tmax [2, 4]: 1.5 h
- AUC(0-inf) ([2]; 10 mg): 605 ng·h/mL
- Vd/F ([2]; 10 mg): 189 L
- Cmax [2, 5]: 51.8 ng/mL
- Cmax [2, 6]: 75.2 ng/mL
- Tmax [2, 5]: 2.25 h
- Tmax [2, 6]: 1.42 h
- AUC(0-inf) ([2]; 15 mg): 1310 ng·h/mL
- Vd/F ([2]; 15 mg): 173 L
- Cmax [2, 7]: 134 ng/mL
- Cmax [2, 8]: 162 ng/mL
- Tmax [2, 7]: 1.04 h
- Tmax [2, 8]: 1.52 h
- AUC(0-inf) ([2]; 16 mg): 625 ng·h/mL
- Vd/F ([2]; 16 mg): 264 L
- Cmax [2, 9]: 88.7 ng/mL
- Cmax [2, 10]: 118 ng/mL
- Tmax [2, 9]: 2.95 h
- Tmax [2, 10]: 1.65 h
- AUC(0-inf) ([2]; 25 mg): 1910 ng·h/mL
- Vd/F ([2]; 25 mg): 149 L
- Cmax [2, 11]: 173 ng/mL
- Cmax [2, 12]: 198 ng/mL
- Tmax [2, 11]: 3 h
- Tmax [2, 12]: 1.52 h
- AUC(0-inf) ([2]; 40 mg): 2130 ng·h/mL
- Vd/F ([2]; 40 mg): 201 L
- Cmax [2, 13]: 167 ng/mL
- Cmax [2, 14]: 244 ng/mL
- Tmax [2, 13]: 2.25 h
- Tmax [2, 14]: 3 h
- Increase of Cmax and AUC∞ with dose ([2]; single and multiple doses ranging from 4 to 40 mg): linear, dose-proportional
- Median biomarker (pAKT) (mTORC2 (pAKT.S473); 10 mg BID cohort, after 3 hrs): 84%
- Dose above which mTORC2 (pAKT) was inhibited in peripheral blood monocytes (mTORC2 (pAKT.S473); Part A, repeat once-daily administration): > 4 mg QD
- Median decrease of pAKT (mTORC2 (pAKT.S473); Part B, 10 mg BID, day 15): 80%
- Inhibition of pAKT (mTORC2 (pAKT.S473); patient with endometrial cancer (complete response)): 85%
- Time for which pAKT inhibition was sustained (mTORC2 (pAKT.S473); postdose): at least 5 hrs
